Published values collected from several papers.
Protocols differ between the studies behind these lines.
Target: Mitogen-activated protein kinase kinase kinase 11 (MAP3K11, Homo sapiens, UniProt Q16584)

| Compound | test | setting | measurement | value |
| --- | --- | --- | --- | --- |
| Cn1cc(-c2cccc(N3CCc4c(sc5c4CC(C)(C)C5)C3=O)c2CO)cc(Nc2ccncn2)c1=O | enzyme activity, inhibitor | 1 µM | inhibition | -4% |
| Cn1cncc1[C@](O)(COc1ccc(C#N)cc1-c1ccc(OC(F)(F)F)cc1)c1ccc(C#N)cc1 | cell-free assay, competition with immobilised ligand | 1 µM | remaining binding | 86% |
| Nc1ncc(-c2nc(N3CCOCC3)nc(N3CCOCC3)n2)c(C(F)F)n1 | binding, competition with immobilised ligand | 10 µM | remaining binding | 47% |
| N#CC1(c2ccccn2)CCN(Cc2cc(C(=O)O)c(=O)n3ccccc23)CC1 | cell-free assay, competition with immobilised ligand | 1 µM | remaining binding | 100% |
| Cn1cc(-c2cc(F)cc(N3CCn4c(cc5c4CCCC5)C3=O)c2CO)cc(Nc2ccc(N3CCN(C4COC4)CC3)cn2)c1=O | enzyme activity, inhibitor | 0.1 µM | inhibition | 0% |
| O=c1[nH]c2ccccc2n1C1CCN(Cc2ccc(-c3[nH]c4cc5ncnc5cc4nc3-c3ccccc3)cc2)CC1 | cell-free assay | 0.5 µM | remaining signal | 94.6% |
| COc1ncccc1-c1cnn2ccc(N3CCN(C(=O)OC(C)C)CC3)nc12 | binding, competition with immobilised ligand | 1 µM | remaining binding | 76% |
| Cc1nn(C)cc1-c1nc2c(N3CCN(Cc4ccc(Cl)cc4)CC3)c(Cl)cnc2[nH]1 | binding, competition with immobilised ligand | 1 µM | remaining binding | 9.8% |
| CC(C)(C)c1cc(C=C(C#N)C#N)cc(Br)c1O | enzyme activity, inhibitor | 0.5 µM | remaining activity | 97.4% |
